Test results as given in ChEMBL document CHEMBL1156317, “Design and synthesis of conformationally constrained N,N-disubstituted 1,4-diazepanes as potent orexin receptor antagonists” (Bioorg Med Chem Lett, 2010).

How the values were obtained:
Orexin receptor type 2 [1] = molecular target: T1, Orexin receptor type 2 (Homo sapiens, UniProt O43614); assay: Binding affinity to OX2 receptor by radioligand displacement assay
T1 sequence (O43614 whole entry): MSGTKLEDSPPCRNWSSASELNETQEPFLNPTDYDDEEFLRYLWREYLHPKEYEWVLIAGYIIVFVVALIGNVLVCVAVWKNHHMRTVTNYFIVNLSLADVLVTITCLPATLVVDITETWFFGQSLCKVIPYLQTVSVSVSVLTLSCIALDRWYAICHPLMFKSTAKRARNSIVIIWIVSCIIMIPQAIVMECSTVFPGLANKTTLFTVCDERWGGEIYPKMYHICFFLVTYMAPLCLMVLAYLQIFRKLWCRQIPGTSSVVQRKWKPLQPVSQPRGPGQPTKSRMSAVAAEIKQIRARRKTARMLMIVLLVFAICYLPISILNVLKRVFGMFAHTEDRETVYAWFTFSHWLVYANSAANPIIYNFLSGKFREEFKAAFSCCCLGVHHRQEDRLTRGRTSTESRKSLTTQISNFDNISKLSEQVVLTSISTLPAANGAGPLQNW
In short: (§1)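 Displacement of a high-affinity radioligand bound to human orexin receptors. Values expressed as Ki.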

[2] = molecular target: T2, Orexin/Hypocretin receptor type 1 (Homo sapiens, UniProt O43613); assay: Binding affinity to OX1 receptor by radioligand displacement assay; in short: as §1
T2 sequence (O43613 whole entry): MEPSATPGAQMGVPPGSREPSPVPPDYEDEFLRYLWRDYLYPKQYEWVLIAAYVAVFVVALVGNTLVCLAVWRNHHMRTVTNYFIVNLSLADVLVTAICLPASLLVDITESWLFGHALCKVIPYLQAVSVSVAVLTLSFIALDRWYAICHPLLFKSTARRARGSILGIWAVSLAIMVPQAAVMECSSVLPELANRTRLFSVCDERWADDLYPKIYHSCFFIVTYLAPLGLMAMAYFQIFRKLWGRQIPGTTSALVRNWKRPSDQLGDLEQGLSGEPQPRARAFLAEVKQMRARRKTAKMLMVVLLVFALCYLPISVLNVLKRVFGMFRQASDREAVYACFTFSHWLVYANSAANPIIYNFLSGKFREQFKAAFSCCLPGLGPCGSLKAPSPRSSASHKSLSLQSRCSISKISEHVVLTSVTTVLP

Orexin receptor type 2 [3] = molecular target: T1, Orexin receptor type 2; assay: Antagonist activity at OX2 receptor assessed as inhibition of calcium flux by FLIPR assay; assay type: functional
In short: (§2)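 FLIPR assay on human orexin receptors, with calcium flux as the functional read-out of antagonism. Values expressed as IC50.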

[4] = molecular target: T2, Orexin/Hypocretin receptor type 1; assay: Antagonist activity at OX1 receptor assessed as inhibition of calcium flux by FLIPR assay; assay type: functional; in short: as §2
[5] = AUC (0 to 24 hrs) in rat at 10 mg/kg, po and 2 mg/kg, iv; assay type: ADME, organism-based; conditions: plasma
In short: (§3)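 Rats dosed orally at 10 mpk in VitE-TPGS and intravenously at 2 mpk in DMSO.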

[6] = AUC (0 to 24 hrs) in dog; assay type: ADME, organism-based, Canis lupus familiaris; parameters: time < 24 hr; conditions: plasma
[7] = Drug level in Sprague-Dawley rat plasma at 2 mg/kg, iv after 30 mins; assay type: ADME, organism-based; parameters: dose 2 mg/kg, route intravenous
In short: (§4)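 Rats aged seven to ten weeks, anesthetized with isoflurane (5% in oxygen to induce, 2% by nose cone to maintain), kept at 37 °C. Compound given by tail-vein infusion at 2 mg/kg over 30 min. At the end of infusion, CSF taken from the cisterna magna, then plasma by cardiac puncture, then the brain harvested. All samples frozen on dry ice and analysed for compound levels.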

[8] = Drug level in Sprague-Dawley rat CSF at 2 mg/kg, iv after 30 mins; assay type: ADME, organism-based; parameters: dose 2 mg/kg, route intravenous; conditions: cerebrospinal fluid, read-out: Drug uptake; in short: as §4
LLC-PK1 = assay: Ratio of permeability from basolateral to apical side over apical to basolateral side in pig LLC-PK1 cells expressing MDR1
[9] = Oral bioavailability in rat at 10 mg/kg; assay type: ADME, organism-based; conditions: in vivo; in short: as §3
[10] = Apparent permeability across pig LLC-PK1 cells; assay type: ADME, cell-based, Sus scrofa
[11] = Cmax in rat at 10 mg/kg, po and 2 mg/kg, iv; assay type: ADME, organism-based; conditions: in vivo; in short: as §3
[12] = Half life in rat at 10 mg/kg, po and 2 mg/kg, iv; assay type: ADME, organism-based; conditions: in vivo; in short: as §3
[13] = Clearance in rat at 10 mg/kg, po and 2 mg/kg, iv; assay type: ADME, organism-based; conditions: in vivo; in short: as §3
[14] = Protein binding in human; assay type: ADME, organism-based; conditions: in vivo, read-out: PB (converted)
[15] = Lipophilicity, log P of the compound; assay type: physicochemical; conditions: octanol/water
[16] = Ratio of drug level in brain to plasma in Sprague-Dawley rat at 2 mg/kg, iv after 30 mins; assay type: ADME, organism-based; parameters: dose 2 mg/kg, route intravenous
In short: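 Male/female unspecified Sprague–Dawley rats, 7–10 weeks old, under isoflurane anaesthesia (5% induction, 2% maintenance via nose cone) on a 37 °C warming blanket; compound given by tail-vein infusion, 2 mg/kg over 30 min. At end of infusion CSF taken from cisterna magna, plasma by cardiac puncture, brain harvested; samples frozen on dry ice and compound levels measured to give brain/plasma ratio.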

[17] = Clearance in dog; assay type: ADME, organism-based, Canis lupus familiaris; conditions: in vivo
[18] = Cmax in dog; assay type: ADME, organism-based, Canis lupus familiaris; conditions: in vivo
[19] = Drug level in Sprague-Dawley rat brain at 2 mg/kg, iv after 30 mins; assay type: ADME, organism-based; parameters: dose 2 mg/kg, route intravenous; conditions: read-out: Drug uptake; in short: as §4
[20] = Oral bioavailability in dog; assay type: ADME, organism-based, Canis lupus familiaris; conditions: in vivo
[21] = Half life in dog; assay type: ADME, organism-based, Canis lupus familiaris; conditions: in vivo
[22] = Protein binding in rat; assay type: ADME, organism-based; conditions: in vivo, read-out: PB (converted)

In the case of `Cc1ccc(-n2nccn2)c(C(=O)N2CCCN(c3ncc4cc(F)ccc4n3)CC2)c1`, the Ki (Orexin receptor type 2 [1]) is reported as 0.2 nM, the Ki [2] is reported as 1 nM and the IC50 (Orexin receptor type 2 [3]) is reported as 27 nM. It also gave an IC50 [4] of 36 nM.
`Cc1ccc(-n2nccn2)c(C(=O)N2CC3CC(C2)N(c2ncc4ccccc4n2)C3)c1` (single isomer, unassigned; enantiomer A) showed a Ki (Orexin receptor type 2 [1]) of 155 nM, a Ki [2] of 110 nM and an IC50 (Orexin receptor type 2 [3]) of 6200 nM. For the same compound, the IC50 [4] was 2500 nM.
In the case of `Cc1ccc(-n2nccn2)c(C(=O)N2CC3CC(C2)N(c2ncc4ccccc4n2)C3)c1` (single isomer, unassigned; enantiomer B), the AUC(0-t) [5] is reported as 0.23 µM·h, the AUC(0-t) at 24 h [6] is reported as 0.49 µM·h and the concentration at 0.5 h [7] is reported as 835 nM. It also gave a concentration at 0.5 h [8] of 60 nM, a Ratio (LLC-PK1) of 0.9 and a Ki (Orexin receptor type 2 [1]) of 0.9 nM. The bioavailability [9] was 2%, the Papp [10] was 37 ×10⁻⁶ cm/s and the Cmax [11] was 150 nM. It also gave a half-life [12] of 42 min, a clearance [13] of 45 mL/min/kg and a fraction unbound [14] of 0.064. The Ki [2] was 0.7 nM, the IC50 (Orexin receptor type 2 [3]) was 44 nM and the logP [15] was 2.6. For the same compound, the Kp at 0.5 h [16] was 0.8, the clearance [17] was 24 mL/min/kg and the IC50 [4] was 24 nM. It also gave a Cmax [18] of 510 nM, a concentration at 0.5 h [19] of 690 nM and a bioavailability [20] of 8%. It also gave a half-life [21] of 54 min and a fraction unbound [22] of 0.073.
Compound `Cc1ccc(-n2nccn2)c(C(=O)N2CC3CC2CCN3c2ncc3cc(F)ccc3n2)c1` (racemic) has a Ki (Orexin receptor type 2 [1]) of 3500 nM, a Ki [2] of 1700 nM and an IC50 (Orexin receptor type 2 [3]) of 3700 nM. For the same compound, the IC50 [4] was 3900 nM.
In the case of `Cc1ccc(-n2nccn2)c(C(=O)N2CCC3CC2CN3c2ncc3cc(F)ccc3n2)c1` (racemic), the Ki (Orexin receptor type 2 [1]) is reported as 260 nM, the Ki [2] is reported as 870 nM and the IC50 (Orexin receptor type 2 [3]) is reported as > 10000 nM. The IC50 [4] was > 5700 nM.
Work on `Cc1ccc(-n2nccn2)c(C(=O)N2CC3CC2CN(c2ncc4ccccc4n2)C3)c1` (stereo unspecified) yielded a Ki (Orexin receptor type 2 [1]) of 11 nM, a Ki [2] of 12 nM and an IC50 (Orexin receptor type 2 [3]) of 110 nM. The IC50 [4] was 77 nM.
`Cc1ccc(-n2nccn2)c(C(=O)N2CCCN(c3ncc4ccccc4n3)CC2)c1` gave an AUC(0-t) [5] of 0.19 µM·h, an AUC(0-t) at 24 h [6] of 0.44 µM·h and a concentration at 0.5 h [7] of 664 nM. For the same compound, the concentration at 0.5 h [8] was 19 nM, the bioavailability [9] was 2% and the Cmax [11] was 300 nM. It also gave a half-life [12] of 18 min, a clearance [13] of 53 mL/min/kg and a fraction unbound [14] of 0.024. For the same compound, the IC50 (Orexin receptor type 2 [3]) was 27 nM, the logP [15] was 2.91 and the Kp at 0.5 h [16] was 0.7. The clearance [17] was 12 mL/min/kg, the IC50 [4] was 29 nM and the Cmax [18] was 230 nM. It also gave a concentration at 0.5 h [19] of 462 nM, a bioavailability [20] of 16% and a half-life [21] of 78 min. The fraction unbound [22] was 0.029.
`Cc1ccc(-n2nccn2)c(C(=O)N2CC3CC(C2)N(c2ncc4ccccc4n2)C3)c1` (racemic) showed a Ki (Orexin receptor type 2 [1]) of 3.6 nM, a Ki [2] of 2.3 nM and an IC50 (Orexin receptor type 2 [3]) of 65 nM. It also gave an IC50 [4] of 42 nM.
